Assay: Toxicity liver stage against HepG2, at 10uM
Assay type: cell-based
Design: test concentration 10 uM, cell line HepG2-A16-CD81EGFP
Conditions: human, HepG2-A16-CD81EGFP cells; read-out: INHIBITION
Method in brief: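 Uninfected HepG2-A16-CD81EGFP cells, 3 × 10^3 per well, 1536-well, plated on prespotted compound at 10 μM final, parasite-free screening media added to match infected plates; puromycin 10 μM positive, DMSO 0.5% negative; run in parallel with 48 h PbLuc assay at 37 °C, 5% CO2; viability by CellTiter-Glo luminescence, normalized to controls.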

| Structure (SMILES) | cytotoxicity at 10 µM [%] |
| --- | --- |
| CC(C)NC(=O)N1CCOC2(CCCNC2)C1 (stereo unspecified) | 4.76 |
| CC(NC(=O)NCCCn1cccn1)c1ccccn1 (stereo unspecified) | -11.5 |
| CC(C)(C)OCCN(Cc1cccc(O)c1)C1CCC(O)CC1 (stereo unspecified) | 8.22 |
| CSc1ccccc1C(=O)NCCC(O)c1ccco1 (stereo unspecified) | -9.95 |
| Cc1cc(C[C@@H]2COC[C@@H]2NC(=O)CN2CCOC2=O)on1 | -0.6 |
| NC(=O)C1CCCN1c1cc(N2CCc3ccccc3C2)ncn1 (stereo unspecified) | -0.918 |
| O=C(c1cc(F)ccc1O)N1CCN(C2CCSC2)CC1 (stereo unspecified) | 0.773 |
| OC(COCc1cccs1)CSc1nnc2ccccn12 (stereo unspecified) | 1.66 |
| COC(C)(C)c1noc(C2(C#N)CCCC2)n1 | -5.11 |
| O=C(c1ccc(NC2CC2)nc1)N1CCCC(n2ccnc2)C1 (stereo unspecified) | -3.81 |
| CCCn1nc2c(cc1=O)CN(CC1CCCCO1)CC2 (stereo unspecified) | 12.5 |
| O=C(C1CN(CC2CCOCC2)CC12CCOCC2)N1CCCC1 (stereo unspecified) | 6.65 |
| CC(C)(C)c1ncc(C(=O)NCCNC(=O)c2cccs2)s1 | -1.56 |
| CNc1nc2c(s1)C(c1c(Cl)cccc1Cl)CC(=O)N2 (stereo unspecified) | -10.4 |
| COc1ccc(F)c(-c2cc(NCCO)nc(N)n2)c1 | -1.21 |
| O=C(C1CCCC1)N1CC2(CCN(C3COC3)C2)OCc2ccccc21 (stereo unspecified) | 4.92 |
| Cc1ccc(CN2CC[C@H]3[C@@H]2CCC(=O)N3CCN2CCCC2)s1 | 3.01 |
| COc1ccc(C)nc1NC(=O)Cc1c(C)nn(C)c1C | -0.302 |
| CN(C)c1cccc(C2CCCN2Cc2nnnn2C2CC2)c1 (stereo unspecified) | 5.15 |
| CC(Nc1ccc(CCN2CCCCC2)cc1)C(=O)N(C)CCC#N (stereo unspecified) | 7.61 |
| Fc1ccccc1CN1CCCN(c2ncnc3[nH]ccc23)CC1 | -5.86 |
| Cc1cc(CN2CCCC2c2noc(C)n2)no1 (stereo unspecified) | 2.48 |
| Cc1cc(CN2CCN(C(=O)CCc3ccco3)CC2)on1 | -2.6 |

| Structure (SMILES) | cytotoxicity at 10 µM [%] |
| --- | --- |
| CCOCC(=O)Nc1cc(-c2cccc(F)c2F)n[nH]1 | 0.107 |
| Cc1cnn(C2CCCN(C(=O)CCc3cscn3)C2)c1 (stereo unspecified) | -12.9 |
| Cc1cccc(CN2CC3(CCN(C(=O)C4CC4)CC3)OCC2=O)n1 | -4.67 |
| COCCNC(=O)Cn1c(-c2cccc(Cl)c2)nc(C)c(CCO)c1=O | -0.86 |
| Cc1nc(CN2CCC3(CCN(c4cnn(C)c4)C3=O)C2)cs1 (stereo unspecified) | 4.15 |
| CCc1nnc(SCc2nonc2C)n1C | -1.04 |
| CC(Cn1cccn1)NCc1csc(-c2ccccc2F)n1 (stereo unspecified) | -7.71 |
| CNS(=O)(=O)c1ccc(CNC(=O)NCC2CCCO2)cc1 (stereo unspecified) | 7.12 |
| O=C(CCCOc1ccc(F)cc1)N1CCCC(n2cccn2)C1 (stereo unspecified) | 4.23 |
| O=C(O)c1c[nH]c2cc(NS(=O)(=O)c3cc(F)ccc3Cl)ccc12 | -1.43 |
| CCc1cn[nH]c1C1CCN(C(=O)c2cc(C(C)=O)c(C)[nH]c2=O)CC1 | -2.23 |
| CC(C)COC(C)C(=O)NCc1ccc(-n2cncn2)nc1 (stereo unspecified) | -5.65 |
| Cc1noc(C)c1CN1Cc2nccn2CC(CN2CCOCC2)C1 (stereo unspecified) | -82 |
| CC(C)c1ncncc1C(=O)NCCN1CCCCCC1 | 5.15 |
| O=c1cc(CNS(=O)(=O)C2CC2)nc2n1CCCN(CC1CC1)C2 | -104 |
| CC(C)(C)C(CCO)NC(=O)Nc1ccncc1 (stereo unspecified) | -3.28 |
| CC1(C(=O)N2CCOCC2)CN(C2CCCCC2)CCO1 (stereo unspecified) | -22.3 |
| N#Cc1c(-c2ccccc2)csc1N | 2.42 |
| CC(=O)c1ccccc1-c1nc(CC2CCN(C)CC2)no1 | -17.5 |
| COCC1CN(C(=O)Nc2cc(C(F)(F)F)ccc2F)CCO1 (stereo unspecified) | 4.24 |
| Cc1cccc(CN2C[C@@H]3[C@@H](C(=O)NCC(C)C)CCS(=O)(=O)[C@@H]3C2)c1 | -2.63 |
| c1ccc(C(NCc2nnc(-c3ccco3)o2)C2CCC2)cc1 (stereo unspecified) | -48.7 |
| CC1(C(N)=O)CN(CC2CCOCC2)CCO1 (stereo unspecified) | -0.74 |

| Structure (SMILES) | cytotoxicity at 10 µM [%] |
| --- | --- |
| CC(C)c1ccc(O)c(C(=O)NC2CCN(c3ncccn3)CC2)c1 | 9.81 |
| c1coc(CN2Cc3ccnn3CC(COCC3CC3)C2)c1 (stereo unspecified) | -153 |
| Cc1cc(C(=O)NC(C)C(=O)Nc2cc(F)ccc2C)nc(C)n1 (stereo unspecified) | -3.71 |
| CC(=O)c1cc(CC(=O)NCc2c(F)cccc2F)cs1 | -8.51 |
| COCCN1CCC2(CC1)CN(C(C)=O)c1ccc(C)cc12 | 3.77 |
| CC(=O)Nc1nc(CNc2ccccc2CCC(F)(F)F)cs1 | 27.9 |
| Cc1c(NC(=O)c2ncn[nH]2)cccc1C(=O)NC(C)(C)C | -8.93 |
| Cc1ccc2cc(C3(O)CCN(C(=O)[C@@H]4CCCCN4)CC3)ccc2n1 | -0.456 |
| COc1cc(C(=O)N(C2CC2)C2CC(=O)NC2=O)ccc1C (stereo unspecified) | -3.58 |
| Cc1cc(N2CCC(CO)(CC3CCCCO3)CC2)c2ccccc2n1 (stereo unspecified) | 4.46 |
| Cc1nc(CN2CCO[C@H]3[C@@H](OCc4ccccn4)CC[C@@H]32)cs1 | 0.179 |
| COc1cc(C(=O)NCCc2ccc(OC)c(OC)c2)on1 | 1.84 |
| CC(NCc1cnc(C2CCC2)s1)c1ccc(-n2cccn2)cc1 (stereo unspecified) | 7.67 |
| O=C(C1CCOC1)N1CCC2(CC1)Cc1ccccc1CNC2=O (stereo unspecified) | -113 |
| CS(=O)(=O)N1CCCC12CCCN(C(=O)c1cc(F)cc(F)c1)C2 (stereo unspecified) | -140 |
| COc1cccc(CN(C)Cc2cc(C#N)ccc2F)c1OC | -5 |
| CC(C)Cc1noc(CN2CCN(C(=O)c3cccs3)CC2)n1 | -14.3 |
| CC(C)c1nc(C2CCCN2Cc2ccncc2Cl)no1 (stereo unspecified) | -2.83 |
| CCCN1C[C@H](NC(=O)c2ccccc2F)[C@@H](c2ccc(OC)cc2)C1 | -41.8 |
| CNC(=O)c1sc2ccccc2c1C1CCN(c2nc(C)cc(C)n2)C1 (stereo unspecified) | 4.93 |
| Cc1noc([C@@H]2CCCN2C(=O)C2CCN(CC(N)=O)CC2)n1 | 3.96 |
| CC(C)C(C)NC(=O)c1cc(Br)c2c(c1)OCCO2 (stereo unspecified) | -9.89 |
| CCc1nccn1-c1cncc(C2CCCN2Cc2ccccn2)n1 (stereo unspecified) | -3.47 |

| Structure (SMILES) | cytotoxicity at 10 µM [%] |
| --- | --- |
| Cc1oncc1C(=O)N1CC[C@H]2[C@H](CO[C@@H]2CNS(C)(=O)=O)C1 | 0.0508 |
| Cc1cc(CN(Cc2ccccc2)C(C)CN2CCOCC2)no1 (stereo unspecified) | 4.69 |
| CS(=O)(=O)NC[C@H]1Cn2c(-c3ccc4c(c3)OCCO4)cnc2CO1 | -11.1 |
| CC(=O)N1CCC(NC(=O)c2cc(Cl)ccc2-n2cnnn2)CC1 | 8.72 |
| CCOCCCNC(=O)c1cc(C)nc(N2CCCCC2)n1 | 8.52 |
| CC(C(=O)NC1CCN(C)CC1)n1nc(C(F)(F)F)c(Cl)c1C1CC1 (stereo unspecified) | -8.17 |
| Cc1ccc(-c2n[nH]cc2CNCC2CCS(=O)(=O)C2)o1 (stereo unspecified) | 12.4 |
| Cc1ccc(CN(C)C(=O)c2cccc(NC(N)=O)c2)o1 | 14.2 |
| Fc1ccc(CN2Cc3nccn3CC(CN3CCOCC3)C2)cc1 (stereo unspecified) | -73.7 |
| CCc1ccc2nc(C)cc(C(=O)NC3CCCCNC3=O)c2c1 (stereo unspecified) | -8.48 |
| COC(=O)NCC(=O)N1CCCC(c2ncc[nH]2)C1 (stereo unspecified) | 2.42 |
| Cc1nn(C)c(C)c1CNCc1cccnc1N1CCOCC1 | -138 |
| CCN(CC)c1ncccc1CNC(=O)c1cnn(CC)c1 | -8.2 |
| CN1CCCC(CCCc2cccnc2)(C(N)=O)C1 (stereo unspecified) | -7.86 |
| Cc1cc(C)n(Cc2cc(C(=O)N[C@H]3CCCCNC3=O)n[nH]2)n1 | 5.97 |
| CC(C)(C)CN[C@@H]1CO[C@H](CNC(=O)c2cccs2)[C@H]1O | -4.23 |
| CCNc1ncc(C(=O)NCCc2csc(CSC)n2)cn1 | -5.63 |
| O=C1CCC2(CCN(CC[C@@H](O)c3ccccc3)CC2)CN1CC1CC1 | 4.51 |
| Cc1cccc(C2(CNC(=O)C(C)NC(N)=O)CCCC2)c1 (stereo unspecified) | 7.19 |
| Cc1nn(C)c(C)c1S(=O)(=O)N(CC(N)=O)CC(C)C | 10.5 |
| Cn1c(CN2CCCC2c2noc(C3CC3)n2)cc(=O)n(C)c1=O (stereo unspecified) | 4.04 |
| O=C(NC1CCN(Cn2nc(-c3ccccc3)oc2=O)CC1)C1CC1 | 8.19 |
| Cn1nc(C(=O)N(CC(F)(F)F)c2cccc(Cl)c2)ccc1=O | 7.48 |

| Structure (SMILES) | cytotoxicity at 10 µM [%] |
| --- | --- |
| COc1ccc(CC2(CO)CCN(c3cc(C#N)ccn3)CC2)cc1 | 8.86 |
| Cc1nnc(CN2CCN(CC(O)c3ccccc3)CC2)o1 (stereo unspecified) | -18.9 |
| Cc1cc(-c2nc(C3(NC(=O)OC(C)(C)C)CCC3)no2)on1 | 5.98 |
| N#Cc1cccc(N2CCC(CO)(CCc3ccccc3)CC2)n1 | -48 |
| NC(=O)CCn1cc(CNCc2csc(N)n2)c2ccccc21 | 6.7 |
| CC(=O)c1cnc(NCC2OCCc3ccccc32)nc1C (stereo unspecified) | -48.9 |
| CN(C)CC(O)Cn1cc(NCc2ccc(Br)cc2)cn1 (stereo unspecified) | 7.48 |
| CN(C)c1ccc(C(=O)N(CCO)CC2CC2)c(F)c1 | 5.25 |
| COCc1cc(C[C@@H]2CC[C@H](O)[C@@H](CN(C)C)O2)no1 | 12 |
| O=c1[nH]c2nc(N3CCCCCC3)ncc2c(=O)n1-c1cccc(F)c1 | 6.39 |
| Cc1ncc2c(n1)CN(Cc1nc(-c3ccco3)oc1C)CC2 | 2.2 |
| COc1nc2c(cc1C(=O)NCCc1nc3c(s1)CCC3)CCC2 | 5.05 |
| CCC(=O)N1CCCC1(C)c1nc(C)no1 (stereo unspecified) | 1.34 |
| CO[C@H]1CC[C@H]2[C@H]1OCCN2C(=O)C1=CCCC1 | -131 |
| CN(Cc1ccco1)C[C@H]1OC[C@@H]2CCN(Cc3cccs3)C[C@@H]21 | 8.11 |
| CCOc1ccc(NC(=O)NCc2csc(NC)n2)cc1C | -3.91 |
| Cc1cc(C2CCC2)nc(NCCC23CCCN2CCC3)n1 | 0.414 |
| Cn1cccc1C(=O)N1CCC2(CC1)CCN2S(C)(=O)=O | 8.73 |
| O=C(c1ccncc1F)N1CC[C@@H]2OC(COCC3CC3)CC[C@@H]21 (stereo partly specified) | -4.03 |
